pKi: −log10 of the molar value.
Legend:
Assay type in all cases: cell-based
[1] = target: T1, GABA-A receptor; alpha-3/beta-3/gamma-2 (Homo sapiens) (UniProt P18507+P28472+P34903); assay: Efficacy was determined against Gamma-aminobutyric acid A receptor, alpha 3 expressed in Xenopus oocytes; conditions: Oocyte
In short: (§1)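 Cloned human α1β3γ2, α2β3γ2 or α3β3γ2 receptors transiently expressed in Xenopus oocytes; two-electrode voltage clamp; modulation of GABA EC20 current by a single test-compound concentration (nM, given per value); means ± SEM, n = 3-7.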

[2] = target: T2, GABA-A receptor; alpha-3/beta-3/gamma-2 (Homo sapiens, UniProt P18507+P28472+P34903); assay: In vitro binding affinity against Gamma-aminobutyric acid A receptor, alpha 3 expressed in L(tk) cells by displacement of [3H]Ro-151788
T2 sequence (P18507 whole entry): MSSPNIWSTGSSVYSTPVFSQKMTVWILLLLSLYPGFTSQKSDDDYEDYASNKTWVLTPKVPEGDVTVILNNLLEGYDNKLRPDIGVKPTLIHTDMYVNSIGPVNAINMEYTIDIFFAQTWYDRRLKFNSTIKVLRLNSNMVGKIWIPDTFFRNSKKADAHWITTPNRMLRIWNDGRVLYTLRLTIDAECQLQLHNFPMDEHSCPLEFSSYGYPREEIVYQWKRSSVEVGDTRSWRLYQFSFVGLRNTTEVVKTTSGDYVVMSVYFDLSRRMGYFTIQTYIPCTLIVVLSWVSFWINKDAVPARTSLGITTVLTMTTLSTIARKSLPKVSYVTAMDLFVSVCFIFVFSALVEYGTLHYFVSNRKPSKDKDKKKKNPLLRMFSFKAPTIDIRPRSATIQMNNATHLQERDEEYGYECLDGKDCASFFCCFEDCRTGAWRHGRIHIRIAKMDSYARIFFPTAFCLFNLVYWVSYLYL
T2 sequence (P28472 whole entry): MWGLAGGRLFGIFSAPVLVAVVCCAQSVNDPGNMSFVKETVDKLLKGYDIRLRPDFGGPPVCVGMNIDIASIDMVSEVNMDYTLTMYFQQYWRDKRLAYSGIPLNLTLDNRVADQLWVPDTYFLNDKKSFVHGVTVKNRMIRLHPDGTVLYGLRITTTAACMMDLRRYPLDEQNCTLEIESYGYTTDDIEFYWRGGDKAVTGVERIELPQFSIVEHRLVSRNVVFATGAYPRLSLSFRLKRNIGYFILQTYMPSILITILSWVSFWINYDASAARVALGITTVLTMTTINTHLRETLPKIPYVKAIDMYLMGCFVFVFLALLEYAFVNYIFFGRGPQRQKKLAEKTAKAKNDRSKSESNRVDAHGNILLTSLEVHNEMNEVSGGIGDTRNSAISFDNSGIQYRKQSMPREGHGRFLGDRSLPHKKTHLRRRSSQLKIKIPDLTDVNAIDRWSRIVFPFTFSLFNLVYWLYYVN
T2 sequence (P34903 whole entry): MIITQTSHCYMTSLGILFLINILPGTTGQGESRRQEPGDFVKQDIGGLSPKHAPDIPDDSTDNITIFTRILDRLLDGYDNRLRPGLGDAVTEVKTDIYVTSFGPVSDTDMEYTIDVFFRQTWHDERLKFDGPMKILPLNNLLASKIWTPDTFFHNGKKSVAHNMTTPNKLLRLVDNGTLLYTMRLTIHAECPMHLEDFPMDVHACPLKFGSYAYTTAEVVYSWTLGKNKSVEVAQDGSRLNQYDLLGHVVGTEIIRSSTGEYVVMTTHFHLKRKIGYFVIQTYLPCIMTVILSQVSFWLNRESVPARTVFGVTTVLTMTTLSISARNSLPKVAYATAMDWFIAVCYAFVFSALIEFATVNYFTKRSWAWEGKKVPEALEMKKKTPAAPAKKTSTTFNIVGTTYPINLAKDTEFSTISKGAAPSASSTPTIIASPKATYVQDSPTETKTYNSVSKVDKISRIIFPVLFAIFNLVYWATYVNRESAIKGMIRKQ
In short: (§2)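 Binding to cloned human α1β3γ2, α2β3γ2 or α3β3γ2 receptors stably expressed in L(tk-) cells, measured as displacement of [3H]Ro15-1788; means ± SEM, n = 3-7.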

[3] = target: T3, GABA-A receptor; alpha-1/beta-3/gamma-2 (Homo sapiens, UniProt P14867+P18507+P28472); assay: In vitro binding affinity against gamma-aminobutyric acid A receptor, alpha 1 expressed in L(tk) cells by displacement of [3H]Ro-151788; in short: as §2
T3 sequence (P14867 whole entry): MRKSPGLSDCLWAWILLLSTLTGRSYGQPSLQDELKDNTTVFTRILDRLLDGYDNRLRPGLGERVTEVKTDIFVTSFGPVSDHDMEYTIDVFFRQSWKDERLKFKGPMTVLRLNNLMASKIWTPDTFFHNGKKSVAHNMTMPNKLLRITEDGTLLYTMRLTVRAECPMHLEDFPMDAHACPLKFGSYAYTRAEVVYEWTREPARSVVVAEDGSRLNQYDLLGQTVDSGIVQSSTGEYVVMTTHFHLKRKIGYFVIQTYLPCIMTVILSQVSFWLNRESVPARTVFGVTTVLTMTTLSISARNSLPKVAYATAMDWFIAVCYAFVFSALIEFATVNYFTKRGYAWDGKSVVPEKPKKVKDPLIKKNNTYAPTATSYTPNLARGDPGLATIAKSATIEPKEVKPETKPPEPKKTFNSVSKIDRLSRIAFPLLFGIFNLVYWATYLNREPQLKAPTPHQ
T3 sequence (P18507 whole entry): T2 sequence (P18507 whole entry)
T3 sequence (P28472 whole entry): T2 sequence (P28472 whole entry)

[4] = target: T4, GABA-A receptor; alpha-1/beta-3/gamma-2 (Homo sapiens) (UniProt P14867+P18507+P28472); assay: Efficacy was determined against gamma-aminobutyric acid A receptor, alpha 1 expressed in Xenopus oocytes; conditions: Oocyte; in short: as §1
[5] = target: T4, GABA-A receptor; alpha-1/beta-3/gamma-2 (Homo sapiens); assay: Efficacy against human GABA-A receptor alpha-1-beta-3-gamma-2 subunits expressed in L(tk-) cells by whole-cell patch-clamp
In short: (§3)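 Whole-cell patch-clamp of L(tk-) cells stably expressing cloned human α1β3γ2, α2β3γ2 or α3β3γ2 receptors; full concentration-effect curves built; means ± SEM, n = 3-7.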

[6] = target: T1, GABA-A receptor; alpha-3/beta-3/gamma-2 (Homo sapiens); assay: Efficacy against human GABA-A receptor alpha-3-beta-3-gamma-2 subunits expressed in L(tk-) cells by whole-cell patch-clamp; in short: as §3
[7] = target: T5, GABA-A receptor; alpha-2/beta-3/gamma-2 (Homo sapiens) (UniProt P18507+P28472+P47869); assay: Efficacy relative to GABA EC20 against human GABA-A receptor alpha-2-beta-3-gamma-2 subunits expressed in Xenopus oocytes; conditions: Oocyte; in short: as §1
[8] = target: T5, GABA-A receptor; alpha-2/beta-3/gamma-2 (Homo sapiens); assay: Efficacy against human GABA-A receptor alpha-2-beta-3-gamma-2 subunits expressed in L(tk-) cells by whole-cell patch-clamp; in short: as §3
[9] = target: T6, GABA-A receptor; alpha-2/beta-3/gamma-2 (Homo sapiens, UniProt P18507+P28472+P47869); assay: In vitro displacement of [3H]Ro-151788 from human GABA-A receptor alpha-2-beta-3-gamma-2 subunits expressed in L(tk-) cells; in short: as §2
T6 sequence (P18507 whole entry): T2 sequence (P18507 whole entry)
T6 sequence (P28472 whole entry): T2 sequence (P28472 whole entry)
T6 sequence (P47869 whole entry): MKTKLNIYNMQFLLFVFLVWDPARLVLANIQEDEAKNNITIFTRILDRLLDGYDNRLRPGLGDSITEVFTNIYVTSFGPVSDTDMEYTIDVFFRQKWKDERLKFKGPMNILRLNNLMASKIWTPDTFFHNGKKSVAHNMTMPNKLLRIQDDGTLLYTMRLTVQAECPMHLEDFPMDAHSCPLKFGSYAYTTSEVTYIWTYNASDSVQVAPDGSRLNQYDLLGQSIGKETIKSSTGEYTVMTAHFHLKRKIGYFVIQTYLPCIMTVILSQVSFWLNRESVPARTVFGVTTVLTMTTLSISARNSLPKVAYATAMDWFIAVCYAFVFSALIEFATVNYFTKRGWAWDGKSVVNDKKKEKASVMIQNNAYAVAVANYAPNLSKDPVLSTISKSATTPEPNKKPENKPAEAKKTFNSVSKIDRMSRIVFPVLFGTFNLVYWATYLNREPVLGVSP

[10] = target: T2, GABA-A receptor; alpha-3/beta-3/gamma-2; assay: In vitro displacement of [3H]Ro-151788 from human GABA-A receptor alpha-3-beta-3-gamma-2 subunits expressed in L(tk-) cells; in short: as §2

SMILES: Oc1c2cnc3c(c2nn1-c1ccc(OC(F)(F)F)cc1)CCCC3
- Efficacy [1]: 35%
- pKi [2]: 8.33
- pKi [3]: 8.13
- Efficacy [4]: 14%

SMILES: Oc1c2c(nn1-c1ccc(OC(F)F)cc1)C1COCCC1N=C2 (centres undefined)
- Efficacy [1]: 32%
- pKi [2]: 8.19
- pKi [3]: 8.81
- Efficacy [4]: 11%

SMILES: Oc1c2cnc3c(c2nn1-c1ccc(OC2CCC2)cc1)CCCC3
- Efficacy [1]: 36%
- pKi [2]: 8.59
- pKi [3]: 8.89
- Efficacy [4]: 49%

SMILES: COc1ccc(-n2nc3c4c(ncc3c2O)CCCC4)cc1
- Efficacy [1]: 55%
- pKi [2]: 9.21
- pKi [3]: 9.51
- Efficacy [4]: 15%

SMILES: Oc1c2cnc3c(c2nn1-c1ccc(OC(F)F)cc1)CCCC3
- Efficacy [5]: 2%
- Efficacy [6]: 34%
- Efficacy [1]: 56%
- pKi [2]: 8.65
- pKi [3]: 9.00
- Efficacy [4]: 21%

SMILES: Oc1c2c(nn1-c1ccc(Cl)cc1)C1CCCCCC1N=C2 (centres undefined)
- Efficacy [1]: 87%
- pKi [2]: 8.37
- pKi [3]: 8.97
- Efficacy [4]: 23%

SMILES: Oc1c2c(nn1-c1ccc(OC(F)F)cc1)C1CSCCC1N=C2 (centres undefined)
- Efficacy [1]: 25%
- pKi [2]: 9.05
- pKi [3]: 9.42
- Efficacy [4]: 9%

SMILES: O=c1c2c[nH]c3c(c-2nn1-c1ccc(Cl)cc1)CCCC3
- Efficacy [7]: 61%
- Efficacy [5]: 17%
- Efficacy [6]: 70%
- Efficacy [1]: 93%
- Efficacy [8]: 43%
- pKi [9]: 9.11
- pKi [2]: 8.99
- pKi [3]: 9.72
- Efficacy [4]: 12%

SMILES: Oc1c2c(nn1-c1ccc(Cl)cc1)C1CCCC1N=C2 (centres undefined)
- Efficacy [1]: 51%
- pKi [2]: 8.95
- pKi [3]: 9.36
- Efficacy [4]: 19%

SMILES: Oc1c2c(nn1-c1ccc(Cl)cc1)C1CN(Cc3ccncc3)CCC1N=C2 (centres undefined)
- Efficacy [1]: 199%
- pKi [2]: 9.25
- pKi [3]: 9.74
- Efficacy [4]: 131%

SMILES: Oc1c2cnc3c(c2nn1-c1ccc(F)cc1)CCCC3
- Efficacy [1]: 33%
- pKi [2]: 9.19
- pKi [3]: 9.54
- Efficacy [4]: -2%

SMILES: O=C(Cc1cccnc1)N1CCC2N=Cc3c(nn(-c4ccc(Cl)cc4)c3O)C2C1 (centres undefined)
- Efficacy [1]: 2.3%
- pKi [2]: 8.27
- pKi [3]: 8.50
- Efficacy [4]: 49%

SMILES: Oc1c2c(nn1-c1ccc(Cl)cc1)C1CN(CC3CC3)CCC1N=C2 (centres undefined)
- Efficacy [1]: 123%
- pKi [2]: 8.13
- pKi [3]: 9.35
- Efficacy [4]: 111%

SMILES: Oc1c2cnc3c(c2nn1-c1ccccn1)CCCC3
- Efficacy [1]: -7%
- pKi [2]: 8.94
- pKi [3]: 9.24
- Efficacy [4]: -39%

SMILES: Oc1c2cnc3c(c2nn1-c1ccc(OC2CC2)cc1)CCCC3
- Efficacy [5]: -4.3%
- Efficacy [6]: 54%
- Efficacy [1]: 62%
- pKi [10]: 8.66
- pKi [3]: 8.95
- Efficacy [4]: 19%

Source: ChEMBL document CHEMBL1149231, “2,5-Dihydropyrazolo[4,3-c]pyridin-3-ones: functionally selective benzodiazepine binding site ligands on the GABAA receptor” (Bioorg Med Chem Lett, 2004)
